Results reported in ChEMBL document CHEMBL1136257, “New highly active taxoids from 9beta-dihydrobaccatin-9,10-acetals. Part 3” (Bioorg Med Chem Lett, 2003).
Values after ≈ are worked out from the molar mass of the structure shown.

Key:
[1] = tested on: Mus musculus; test: Maximum rate of body weight loss was determined in mice inoculated with B16 melanoma BL6 cells sc at a dose 12 mg/kg by intravenous administration; type: functional
Method in brief: (§1)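 On day 0, B16 melanoma BL6 cells (cultured line) were implanted subcutaneously into C57BL/6 mice, six per group. A single iv or oral dose was given on day 4, and body weight was followed. BWLmax (%) is the maximum rate of body weight loss; a value below 0 means no loss.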

[2] = tested on: Mus musculus; test: Mortality was determined in mice inoculated with B16 melanoma BL6 cells sc at a dose 40.5 mg/kg by peroral administration; 0/6; type: functional; details: route oral
[3] = tested on: Mus musculus; test: Mortality was determined in mice inoculated with B16 melanoma BL6 cells sc at a dose 12 mg/kg by intravenous administration; 0/6; type: functional
[4] = Solubility of compound in JP1 at pH 1.2 using UV assay; type: physicochemical; details: JP1, pH 1.2
[5] = tested on: Mus musculus; test: Maximum rate of body weight loss was determined in mice inoculated with B16 melanoma BL6 cells sc at a dose 40.5 mg/kg by peroral administration; type: functional; details: route oral; method in brief: as §1
[6] = tested on: Mus musculus; test: Mortality was determined in mice inoculated with B16 melanoma BL6 cells sc at a dose 18 mg/kg by peroral administration; 0/6; type: functional; details: route oral
[7] = tested on: Mus musculus; test: Mean tumor weight was determined in mice inoculated with B16 melanoma BL6 cells sc at a dose 12 mg/kg iv [IR (%) = (1-TWt/TWc)*100]; type: functional
Method in brief: (§2)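 C57BL/6 mice (six per group) received subcutaneous B16 melanoma BL6 cells on day 0 and a single iv or oral dose on day 4. Tumors were excised and weighed on day 15. Inhibition rate IR (%) = (1 − mean treated tumor weight/mean control tumor weight) × 100.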

[8] = tested on: Mus musculus; test: Mean tumor weight was determined in mice inoculated with B16 melanoma BL6 cells sc at a dose 40.5 mg/kg po [IR (%) = (1-TWt/TWc)*100]; type: functional; method in brief: as §2
[9] = tested on: Mus musculus; test: Mortality was determined in mice inoculated with B16 melanoma BL6 cells sc at a dose 18 mg/kg by intravenous administration; 0/6; type: functional
[10] = Solubility of compound in JP2 at pH 6.8 using UV assay; type: physicochemical; details: JP2, pH 6.8
[11] = tested on: PC-6; test: Cytotoxic activity against human lung cancer PC-6 cell line; type: functional
Method in brief: (§3)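 Growth inhibition (IC50) of mouse leukemia P388 and human lung cancer PC-6 and PC-12 cells after 72 h continuous exposure to compound; IC50 taken as the concentration giving 50% growth inhibition.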

[12] = tested on: Mus musculus; test: Maximum rate of body weight loss was determined in mice inoculated with B16 melanoma BL6 cells sc at a dose 12 mg/kg by peroral administration; type: functional; details: route oral; method in brief: as §1
[13] = tested on: Mus musculus; test: Maximum rate of body weight loss was determined in mice inoculated with B16 melanoma BL6 cells sc at a dose 18 mg/kg by peroral administration; type: functional; details: route oral; method in brief: as §1
[14] = tested on: Mus musculus; test: Mean tumor weight was determined in mice inoculated with B16 melanoma BL6 cells sc at a dose 27 mg/kg po [IR (%) = (1-TWt/TWc)*100]; type: functional; method in brief: as §2
[15] = tested on: Mus musculus; test: Mean tumor weight was determined in mice inoculated with B16 melanoma BL6 cells sc at a dose 18 mg/kg iv [IR (%) = (1-TWt/TWc)*100]; type: functional; method in brief: as §2
[16] = tested on: Mus musculus; test: Mean tumor weight was determined in mice inoculated with B16 melanoma BL6 cells sc at a dose 18 mg/kg po [IR (%) = (1-TWt/TWc)*100]; type: functional; method in brief: as §2
[17] = tested on: Mus musculus; test: Mortality was determined in mice inoculated with B16 melanoma BL6 cells sc at a dose 8 mg/kg by intravenous administration; 0/6; type: functional
[18] = Solubility in water using UV assay; type: physicochemical
[19] = tested on: Mus musculus; test: Maximum rate of body weight loss was determined in mice inoculated with B16 melanoma BL6 cells sc at a dose 27 mg/kg by peroral administration; type: functional; details: route oral; method in brief: as §1
[20] = tested on: Mus musculus; test: Mortality was determined in mice inoculated with B16 melanoma BL6 cells sc at a dose 27 mg/kg by intravenous administration; 0/6; type: functional
[21] = tested on: Mus musculus; test: Mean tumor weight was determined in mice inoculated with B16 melanoma BL6 cells sc at a dose 8 mg/kg iv [IR (%) = (1-TWt/TWc)*100]; type: functional; method in brief: as §2
[22] = tested on: Mus musculus; test: Mean tumor weight was determined in mice inoculated with B16 melanoma BL6 cells sc at a dose 12 mg/kg po [IR (%) = (1-TWt/TWc)*100]; type: functional; method in brief: as §2
[23] = tested on: Mus musculus; test: Maximum rate of body weight loss was determined in mice inoculated with B16 melanoma BL6 cells sc at a dose 27 mg/kg by intravenous administration; type: functional; method in brief: as §1
[24] = tested on: Mus musculus; test: Maximum rate of body weight loss was determined in mice inoculated with B16 melanoma BL6 cells sc at a dose 8 mg/kg by intravenous administration; type: functional; method in brief: as §1
[25] = tested on: PC-12; test: Cytotoxic activity against human lung cancer PC-12 cell line
[26] = tested on: Mus musculus; test: Mean tumor weight was determined in mice inoculated with B16 melanoma BL6 cells sc at a dose 27 mg/kg iv [IR (%) = (1-TWt/TWc)*100]; type: functional; method in brief: as §2
[27] = tested on: Mus musculus; test: Mortality was determined in mice inoculated with B16 melanoma BL6 cells sc at a dose 12 mg/kg by peroral administration; 0/6; type: functional; details: route oral
[28] = tested on: P388; test: Cytotoxic activity against mouse leukemia P388 cell line; type: functional; method in brief: as §3
[29] = tested on: Mus musculus; test: Maximum rate of body weight loss was determined in mice inoculated with B16 melanoma BL6 cells sc at a dose 18 mg/kg by intravenous administration; type: functional; method in brief: as §1
[30] = tested on: Mus musculus; test: Mortality was determined in mice inoculated with B16 melanoma BL6 cells sc at a dose 27 mg/kg by peroral administration; 0/6; type: functional; details: route oral
[31] = tested on: Mus musculus; test: Mortality was determined in mice inoculated with B16 melanoma BL6 cells sc at a dose 600 mg/kg by peroral administration; 0/6; type: functional; details: route oral
[32] = tested on: Mus musculus; test: Mortality was determined in mice inoculated with B16 melanoma BL6 cells sc at a dose 100 mg/kg by intravenous administration; 0/6; type: functional
[33] = tested on: Mus musculus; test: Mean tumor weight was determined in mice inoculated with B16 melanoma BL6 cells sc at a dose 100 mg/kg iv [IR (%) = (1-TWt/TWc)*100]; type: functional; method in brief: as §2
[34] = tested on: Mus musculus; test: Maximum rate of body weight loss was determined in mice inoculated with B16 melanoma BL6 cells sc at a dose 100 mg/kg by intravenous administration; type: functional; method in brief: as §1
[35] = tested on: Mus musculus; test: Mean tumor weight was determined in mice inoculated with B16 melanoma BL6 cells sc at a dose 600 mg/kg po [IR (%) = (1-TWt/TWc)*100]; type: functional; method in brief: as §2
[36] = tested on: Mus musculus; test: Maximum rate of body weight loss was determined in mice inoculated with B16 melanoma BL6 cells sc at a dose 600 mg/kg by peroral administration; type: functional; details: route oral; method in brief: as §1

Question: With `CC(=O)O[C@@]12CO[C@@H]1CC[C@@]1(C)[C@@H]3O[C@H](CN4CCOCC4)O[C@@H]3C3=C(C)[C@@H](OC(=O)[C@](C)(O)[C@@H](NC(=O)c4ccccc4)c4ccccn4)C[C@@](O)([C@@H](OC(=O)c4ccccc4)[C@@H]12)C3(C)C` as the compound, how does the BWLmax [1] read?
Answer: <0%

Question: And the Mortality [2]?
Answer: 0

Question: What about the Mortality [3] of the same compound?
Answer: 0

Question: And the solubility [4]?
Answer: > 1800 µg/mL

Question: What about the BWLmax [5] of the same compound?
Answer: 4.1%

Question: What about the Mortality [6] of the same compound?
Answer: 0

Question: What about the IR [7] of the same compound?
Answer: 75.4%

Question: And the IR [8]?
Answer: 96.9%

Question: And the Mortality [9]?
Answer: 0

Question: What about the solubility [10] of the same compound?
Answer: < 4 µg/mL

Question: And the GI50 [11]?
Answer: 0.45 ng/mL (≈ 0.000487 µM)

Question: And the BWLmax [12]?
Answer: <0%

Question: What about the BWLmax [13] of the same compound?
Answer: <0%

Question: And the IR [14]?
Answer: 91.3%

Question: And the IR [15]?
Answer: 89.8%

Question: And the IR [16]?
Answer: 59.7%

Question: And the Mortality [17]?
Answer: 0

Question: And the solubility [18]?
Answer: < 4 µg/mL

Question: What about the BWLmax [19] of the same compound?
Answer: <0%

Question: And the Mortality [20]?
Answer: 0

Question: And the IR [21]?
Answer: 61.3%

Question: And the IR [22]?
Answer: 23.4%

Question: What about the BWLmax [23] of the same compound?
Answer: 2.4%

Question: What about the BWLmax [24] of the same compound?
Answer: <0%

Question: What about the GI50 [25] of the same compound?
Answer: 0.57 ng/mL (≈ 0.000617 µM)

Question: And the IR [26]?
Answer: 95.8%

Question: And the Mortality [27]?
Answer: 0

Question: And the GI50 [28]?
Answer: 0.19 ng/mL (≈ 0.000206 µM)

Question: And the BWLmax [29]?
Answer: <0%

Question: And the Mortality [30]?
Answer: 0

Question: Which results are given for `CC(=O)O[C@@]12CO[C@@H]1C[C@H](O)[C@@]1(C)C(=O)[C@H](O)C3=C(C)[C@@H](OC(=O)[C@H](O)[C@@H](NC(=O)OC(C)(C)C)c4ccccc4)C[C@@](O)([C@@H](OC(=O)c4ccccc4)[C@H]21)C3(C)C.O.O.O` [DOCETAXEL]?
Answer: solubility [4]: < 4 µg/mL; Mortality [31]: 0; solubility [10]: < 4 µg/mL; Mortality [32]: 0; GI50 [11]: 0.41 ng/mL; IR [33]: 95.1%; BWLmax [34]: <0%; solubility [18]: < 4 µg/mL; GI50 [25]: 14.9 ng/mL; IR [35]: 6.2%; BWLmax [36]: <0%; GI50 [28]: 0.78 ng/mL

Question: What does the source list for `CC(=O)O[C@@]12CO[C@@H]1CC[C@@]1(C)[C@@H]3O[C@H](CN4CCOCC4)O[C@@H]3C3=C(C)[C@@H](OC(=O)[C@](C)(O)[C@@H](NC(=O)OC(C)(C)C)c4ccccc4)C[C@@](O)([C@@H](OC(=O)c4ccccc4)[C@@H]12)C3(C)C`?
Answer: solubility [4]: 350 µg/mL (≈ 381 µM); solubility [10]: < 4 µg/mL; GI50 [11]: 0.47 ng/mL (≈ 0.000511 µM); solubility [18]: < 4 µg/mL; GI50 [25]: 0.07 ng/mL (≈ 7.62e-05 µM); GI50 [28]: 0.02 ng/mL (≈ 2.18e-05 µM)
